From ChEMBL document CHEMBL1125469, “"Mixed inhibitor-prodrug" as a new approach toward systemically active inhibitors of enkephalin-degrading enzymes” (1992) come the findings set out here.

Holding throughout (type): functional
Assay [1] relates to Mus musculus. As to the kind of experiment: Compound was evaluated for the antinociceptive response after intravenous administration using hot-plat test (55+/-1 degree Celsius) in mice (for jump latency time) at the dose of 10 mg/kg. A digest of the protocol: (§1)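 Mice on a hot plate held at 55 ± 0.5 °C inside a glass cylinder, tested 15 min after iv dosing. Read-out was latency to jump, with a 240 s cutoff. % analgesia = (test − control latency)/(cutoff − control latency) × 100. Groups compared by ANOVA followed by Dunnett's t test.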

Assay [2] concerns Mus musculus. As to the kind of experiment: Compound was evaluated for the antinociceptive response after intravenous administration using hot-plat test (55+/-1 degree Celsius) in mice (for jump latency time) at the dose of 5 mg/kg. An outline of the steps:
as §1

Assay [3] concerns Mus musculus. As to the kind of experiment: Compound was evaluated for the antinociceptive response after intravenous administration using hot-plat test (55+/-1 degree Celsius) in mice (for jump latency time) at the dose of 0 mg/kg. An outline of the steps: as §1
Assay [4] concerns Mus musculus. As to the kind of experiment: Compound was evaluated for the antinociceptive response after intravenous administration using hot-plat test (55+/-1 degree Celsius) in mice (for jump latency time) at the dose of 1 mg/kg. A digest of the protocol:
as §1

Assay [5] has as its system Mus musculus. As to the kind of experiment: Compound was evaluated for the percentage of analgesic effect in mice at the time of 15 min after intravenous administration of dose 10 mg/kg. An outline of the steps: as §1
Assay [6] has as its system Mus musculus. As to the kind of experiment: Compound was evaluated for the percentage of analgesic effect in mice at the time of 15 min after intravenous administration of dose 5 mg/kg. An outline of the steps: as §1
In assay [7] the test system is Mus musculus. As to the kind of experiment: Compound was evaluated for the percentage of analgesic effect in mice at the time of 15 min after intravenous administration of dose 1 mg/kg. A digest of the protocol:
as §1

The test system of assay [8] is Mus musculus. As to the kind of experiment: Compound was evaluated for the antinociceptive response after intravenous administration using hot-plat test (55+/-1 degree Celsius) in mice (for jump latency time) at the dose of 0.75*10e-6 mol/mice and 0.46*10e-6 mol/mice respectively. An outline of the steps: as §1
Assay [9] has as its system Mus musculus. As to the kind of experiment: Compound was evaluated for the percentage of analgesic effect in mice at the time of 15 min after intravenous administration of dose 0.75*10e-6 mol/mice and 0.46*10e-6 mol/mice respectively. An outline of the steps: as §1
Assay [10] relates to Mus musculus. As to the kind of experiment: Compound (20 mg/kg) was evaluated for the antinociceptive response after intravenous administration using hot-plat test (55+/-1 degree Celsius) in mice(for jump latency time) at the dose of 0.57*10e-6 mol/mouse. An outline of the steps:
as §1

Assay [11] deals with Mus musculus. As to the kind of experiment: Compound (20 mg/kg) was evaluated for the percentage of analgesic effect in mice at the time of 15 min after intravenous administration of dose 0.57*10e-6 mol/mouse. An outline of the steps: as §1

Take `CC(=O)SCC(Cc1ccccc1)C(=O)NCC(=O)SC[C@@H](N)Cc1ccccc1` (stereo not given in full): the Jump latency time worked out at 143 s in [1], 80.4 s in assay [2], 56.7 s in assay [3] and 74.1 s in [4]. Also, the results for the Analgesia in assay [5], in assay [6] and in assay [7] were 63%, 13% and 9%, respectively.

As to `N[C@H](CSC(=O)CCC(=O)SCC(Cc1ccccc1)C(=O)NCC(=O)OCc1ccccc1)Cc1ccccc1` (stereo not given in full), the figures for the Jump latency time in [1], in assay [2] and in assay [3] were 71.7 s, 46.5 s and 48.7 s, respectively. The compound further yielded an Analgesia in assay [5] of 12%.

In turn, `CSCCC(N)CSSCC(N)CCSC.O=C(NC(Cc1ccccc1)C(=O)OCc1ccccc1)C(CSSCC(Cc1ccccc1)C(=O)NC(Cc1ccccc1)C(=O)OCc1ccccc1)Cc1ccccc1` (stereo not given) had a Jump latency time in assay [8] of 126 s. In addition, in assay [9], the Analgesia worked out at 32.2%.

`CSCCC(N)CSSCC(Cc1ccccc1)C(=O)NC(Cc1ccccc1)C(=O)OCc1ccccc1` (stereo not given): the Jump latency time in [10] worked out at 236 s. This compound also returned an Analgesia in [11] of 92.1%.
